According to ChEMBL document CHEMBL3751743, “Synthesis and anti-cancer screening of novel heterocyclic-(2H)-1,2,3-triazoles as potential anti-cancer agents” (Medchemcomm, 2015):

Columns and labels:
Assay type in all cases: functional
[1] = Cytotoxicity against human DU145 cells after 48 hrs by SRB assay; details: DU-145, 48 h
Procedure, shortened: (§1)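 NCI-60 five-dose screen: compounds dissolved in DMSO/H2O, tested at five 10-fold dilutions (10^-4 to 10^-8 M) for 48 h. Growth measured by sulforhodamine B optical density at time zero and after 48 h drug or vehicle exposure. Percentage growth calculated relative to control. GI50 is the molar concentration giving 50% reduction in net cell growth versus day-0 cell numbers.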

[2] = system: MCF7; assay: Cytotoxicity against human MCF7 cells after 48 hrs by SRB assay; details: MCF7, 48 h; procedure, shortened: as §1
[3] = system: MDA-MB-231; assay: Cytotoxicity against human MDA-MB-231 cells after 48 hrs by SRB assay; details: MDA-MB-231, 48 h; procedure, shortened: as §1
[4] = Cytotoxicity against human Hs 578T cells after 48 hrs by SRB assay; procedure, shortened: as §1
[5] = Cytotoxicity against human BT549 cells after 48 hrs by SRB assay; details: BT-549, 48 h; procedure, shortened: as §1
[6] = system: T47D; assay: Cytotoxicity against human T47D cells after 48 hrs by SRB assay
Procedure, shortened: (§2)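 NCI-60 five-dose screen. Compounds dissolved in DMSO/H2O and tested at five 10-fold dilutions (10^-4 to 10^-8 M) for 48 h. Growth read by sulforhodamine B optical density at time zero and after 48 h of exposure to compound or vehicle. Percent growth calculated against control. GI50 is the molar concentration giving 50% reduction in net cell growth relative to cell number on day 0.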

[7] = system: MDA-MB-468; assay: Cytotoxicity against human MDA-MB-468 cells after 48 hrs by SRB assay; details: MDA-MB-468, 48 h; procedure, shortened: as §1
[8] = system: CCRF-CEM; assay: Cytotoxicity against human CCRF-CEM cells after 48 hrs by SRB assay; procedure, shortened: as §1
[9] = Cytotoxicity against human HL-60(TB) cells after 48 hrs by SRB assay; details: HL-60, 48 h; procedure, shortened: as §1
[10] = system: K562; assay: Cytotoxicity against human K562 cells after 48 hrs by SRB assay; details: K562, 48 h; procedure, shortened: as §1
[11] = Cytotoxicity against human MOLT4 cells after 48 hrs by SRB assay; details: MOLT-4, 48 h; procedure, shortened: as §1
[12] = Cytotoxicity against human RPMI8226 cells after 48 hrs by SRB assay; details: RPMI-8226, 48 h; procedure, shortened: as §1
[13] = system: A549; assay: Cytotoxicity against human A549 cells after 48 hrs by SRB assay; details: A549, 48 h; procedure, shortened: as §1
[14] = system: EKVX; assay: Cytotoxicity against human EKVX cells after 48 hrs by SRB assay
Procedure, shortened: (§3)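 NCI-60 five-dose screen: compounds in DMSO/H2O tested at 10^-4 to 10^-8 M (10-fold steps) for 48 h. Cell mass read by sulforhodamine B optical density at time zero and after exposure to compound or vehicle. GI50 is the concentration giving 50% reduction in net cell growth relative to day-0 cell numbers.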

[15] = Cytotoxicity against human HOP62 cells after 48 hrs by SRB assay; details: HOP-62, 48 h; procedure, shortened: as §3
[16] = Cytotoxicity against human HOP92 cells after 48 hrs by SRB assay; details: HOP-92, 48 h; procedure, shortened: as §1
[17] = system: NCI-H226; assay: Cytotoxicity against human NCI-H226 cells after 48 hrs by SRB assay; details: NCI-H226, 48 h; procedure, shortened: as §1
[18] = system: NCI-H23; assay: Cytotoxicity against human NCI-H23 cells after 48 hrs by SRB assay; details: NCI-H23, 48 h; procedure, shortened: as §1
[19] = system: NCI-H460; assay: Cytotoxicity against human NCI-H460 cells after 48 hrs by SRB assay; details: NCI-H460, 48 h; procedure, shortened: as §1
[20] = system: NCI-H522; assay: Cytotoxicity against human NCI-H522 cells after 48 hrs by SRB assay; details: NCI-H522, 48 h; procedure, shortened: as §1
[21] = Cytotoxicity against human COLO205 cells after 48 hrs by SRB assay; details: COLO 205, 48 h; procedure, shortened: as §1
[22] = Cytotoxicity against human HCC2998 cells after 48 hrs by SRB assay; details: HCC 2998, 48 h; procedure, shortened: as §1
[23] = Cytotoxicity against human HCT116 cells after 48 hrs by SRB assay; details: HCT-116, 48 h; procedure, shortened: as §1
[24] = Cytotoxicity against human HCT15 cells after 48 hrs by SRB assay; details: HCT-15, 48 h; procedure, shortened: as §1
[25] = system: HT-29; assay: Cytotoxicity against human HT-29 cells after 48 hrs by SRB assay; details: HT-29, 48 h; procedure, shortened: as §1
[26] = system: KM12; assay: Cytotoxicity against human KM12 cells after 48 hrs by SRB assay; details: KM12, 48 h; procedure, shortened: as §1
[27] = Cytotoxicity against human SW620 cells after 48 hrs by SRB assay; details: SW-620, 48 h; procedure, shortened: as §1
[28] = Cytotoxicity against human SF268 cells after 48 hrs by SRB assay; details: SF-268, 48 h; procedure, shortened: as §1
[29] = Cytotoxicity against human SF295 cells after 48 hrs by SRB assay; details: SF-295, 48 h; procedure, shortened: as §1
[30] = Cytotoxicity against human SF539 cells after 48 hrs by SRB assay; details: SF-539, 48 h; procedure, shortened: as §1
[31] = Cytotoxicity against human SNB19 cells after 48 hrs by SRB assay; details: SNB-19, 48 h; procedure, shortened: as §1
[32] = system: U-251; assay: Cytotoxicity against human U251 cells after 48 hrs by SRB assay; details: U-251, 48 h; procedure, shortened: as §2
[33] = Cytotoxicity against human LOXIMVI cells after 48 hrs by SRB assay; details: LOX IMVI; procedure, shortened: as §1
[34] = system: Malme-3M; assay: Cytotoxicity against human MALME-3M cells after 48 hrs by SRB assay; procedure, shortened: as §3
[35] = system: M14; assay: Cytotoxicity against human M14 cells after 48 hrs by SRB assay; details: M14, 48 h; procedure, shortened: as §1
[36] = system: MDA-MB-435; assay: Cytotoxicity against human MDA-MB-435 cells after 48 hrs by SRB assay; details: MDA-MB-435, 48 h; procedure, shortened: as §1
[37] = system: SK-MEL-2; assay: Cytotoxicity against human SK-MEL-2 cells after 48 hrs by SRB assay; details: SK-MEL-2, 48 h; procedure, shortened: as §1
[38] = system: SK-MEL-28; assay: Cytotoxicity against human SK-MEL-28 cells after 48 hrs by SRB assay; details: SK-MEL-28, 48 h; procedure, shortened: as §1
[39] = system: SK-MEL-5; assay: Cytotoxicity against human SK-MEL-5 cells after 48 hrs by SRB assay; details: SK-MEL-5, 48 h; procedure, shortened: as §1
[40] = Cytotoxicity against human UACC257 cells after 48 hrs by SRB assay; details: UACC-257, 48 h; procedure, shortened: as §2
[41] = Cytotoxicity against human UACC62 cells after 48 hrs by SRB assay; details: UACC-62, 48 h; procedure, shortened: as §2
[42] = Cytotoxicity against human IGROV1 cells after 48 hrs by SRB assay; details: IGROV-1, 48 h; procedure, shortened: as §3
[43] = Cytotoxicity against human OVCAR3 cells after 48 hrs by SRB assay; details: OVCAR-3, 48 h; procedure, shortened: as §1
[44] = Cytotoxicity against human OVCAR4 cells after 48 hrs by SRB assay; details: OVCAR-4, 48 h; procedure, shortened: as §1
[45] = Cytotoxicity against human OVCAR5 cells after 48 hrs by SRB assay; details: OVCAR-5, 48 h; procedure, shortened: as §1
[46] = Cytotoxicity against human OVCAR8 cells after 48 hrs by SRB assay; details: OVCAR-8, 48 h; procedure, shortened: as §1
[47] = Cytotoxicity against human NCI-ADR-RES cells after 48 hrs by SRB assay; procedure, shortened: as §1
[48] = Cytotoxicity against human SKOV3 cells after 48 hrs by SRB assay; details: SK-OV-3, 48 h; procedure, shortened: as §1
[49] = system: 786-0; assay: Cytotoxicity against human 786-0 cells after 48 hrs by SRB assay; details: 786-0, 48 h; procedure, shortened: as §1
[50] = system: A498; assay: Cytotoxicity against human A498 cells after 48 hrs by SRB assay; details: A498, 48 h; procedure, shortened: as §1
[51] = system: ACHN; assay: Cytotoxicity against human ACHN cells after 48 hrs by SRB assay; procedure, shortened: as §1
[52] = Cytotoxicity against human Caki1 cells after 48 hrs by SRB assay; details: CAKI-1, 48 h; procedure, shortened: as §1
[53] = Cytotoxicity against human RXF393 cells after 48 hrs by SRB assay; details: RXF 393, 48 h; procedure, shortened: as §1
[54] = system: SN12C; assay: Cytotoxicity against human SN12C cells after 48 hrs by SRB assay; procedure, shortened: as §1
[55] = Cytotoxicity against human TK10 cells after 48 hrs by SRB assay; details: TK-10, 48 h; procedure, shortened: as §2
[56] = Cytotoxicity against human UO31 cells after 48 hrs by SRB assay; details: UO-31, 48 h; procedure, shortened: as §2
[57] = Cytotoxicity against human PC3 cells after 48 hrs by SRB assay; details: PC-3, 48 h; procedure, shortened: as §1

Work on `COc1ccc(-c2n[nH]nc2-c2csc3ccccc23)cc1OC` yielded a GI50 [1] of 3770 nM, a GI50 [2] of 1450 nM and a GI50 [3] of 3210 nM. For the same molecule, the GI50 [4] was 2250 nM, the GI50 [5] was 2170 nM and the GI50 [6] was 2830 nM. For the same molecule, the GI50 [7] was 630 nM, the GI50 [8] was 3290 nM and the GI50 [9] was 1700 nM. It also gave a GI50 [10] of 516 nM, a GI50 [11] of 3050 nM and a GI50 [12] of 3640 nM. For the same molecule, the GI50 [13] was 4520 nM, the GI50 [14] was 3420 nM and the GI50 [15] was 2180 nM. For the same molecule, the GI50 [16] was 921 nM, the GI50 [17] was 13200 nM and the GI50 [18] was 3940 nM. For the same molecule, the GI50 [19] was 3560 nM, the GI50 [20] was 601 nM and the GI50 [21] was 2820 nM. The GI50 [22] was 4210 nM, the GI50 [23] was 2840 nM and the GI50 [24] was 1670 nM. It also gave a GI50 [25] of 2780 nM, a GI50 [26] of 2280 nM and a GI50 [27] of 3090 nM. For the same molecule, the GI50 [28] was 3690 nM, the GI50 [29] was 2330 nM and the GI50 [30] was 1840 nM. It also gave a GI50 [31] of 4670 nM, a GI50 [32] of 2190 nM and a GI50 [33] of 3040 nM. For the same molecule, the GI50 [34] was 13300 nM, the GI50 [35] was 1950 nM and the GI50 [36] was 337 nM. It also gave a GI50 [37] of 1440 nM, a GI50 [38] of 4630 nM and a GI50 [39] of 2830 nM. The GI50 [40] was 10900 nM, the GI50 [41] was 2770 nM and the GI50 [42] was 4210 nM. The GI50 [43] was 1940 nM, the GI50 [44] was 6330 nM and the GI50 [45] was 7910 nM. For the same molecule, the GI50 [46] was 4240 nM, the GI50 [47] was 2390 nM and the GI50 [48] was 2370 nM. It also gave a GI50 [49] of 3260 nM, a GI50 [50] of 2960 nM and a GI50 [51] of 3940 nM. The GI50 [52] was 3690 nM, the GI50 [53] was 2110 nM and the GI50 [54] was 8800 nM. The GI50 [55] was 2980 nM, the GI50 [56] was 2780 nM and the GI50 [57] was 3080 nM.
